Consider 20 compounds from ChEMBL document CHEMBL2016474, “Structure-activity analysis and cell-based optimization of human galactokinase inhibitors” (ACS Med Chem Lett, 2011).

pIC50: −log10 of the molar value. Active and inactive are the calls of the source. The rule behind the calls is not given here.

Broadly, the inhibition is the relative decrease from the control value, in per cent. In general, pIC50 refers to the negative decadic logarithm of the IC50, by convention in mol/L. Low readings indicate a high IC50, high ones a low IC50.

Data set [1] concerns the target T1, Galactokinase (Homo sapiens, UniProt P51570). Put plainly: Inhibition of human […] at >50 uM after 30 mins by Kinase-GloTM assay. Summed up: (§1)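 GALK in vitro inhibition with IC50 determination; each value from three replicate measurements, given with standard deviation. Compounds not active below 50 μM recorded as exceeding that concentration.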
(Kinase-Glo measures the ATP left after a reaction by luminescence.)

Data set [2] addresses T1, Galactokinase. In words: Inhibition of […] in human primary fibroblasts derived from GALT-deficient patients assessed as reduction in accumulation of gal-1P at 50 uM preincubated overnight prior galactose challenge measured after 4 hrs. A digest of the protocol:
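Intracellular GALK inhibition in primary fibroblasts from classic galactosemia (GALT-deficient) patients. Compound given at 50 or 100 μM. Read-out is the percent reduction of cellular gal-1P accumulation.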

Data set [3] has as its target T1, Galactokinase. In words: Inhibition of human galactokinase after 30 mins by Kinase-GloTM assay. Summed up:
as §1

Data set [4] is described as follows: Toxicity in human primary fibroblasts assessed as lethality at >= 50 uM within 1 hr. Format: cell-based. Conditions: fibroblast.
A short description of data set [5]: Toxicity in human primary fibroblasts assessed as visible signs of lethality at 50 uM. In kind it is cell-based. Conditions: fibroblast.
Data set [6] can be described thus: Toxicity in human primary fibroblasts. Format: cell-based. Conditions: fibroblast.

T1 sequence (P51570 whole entry): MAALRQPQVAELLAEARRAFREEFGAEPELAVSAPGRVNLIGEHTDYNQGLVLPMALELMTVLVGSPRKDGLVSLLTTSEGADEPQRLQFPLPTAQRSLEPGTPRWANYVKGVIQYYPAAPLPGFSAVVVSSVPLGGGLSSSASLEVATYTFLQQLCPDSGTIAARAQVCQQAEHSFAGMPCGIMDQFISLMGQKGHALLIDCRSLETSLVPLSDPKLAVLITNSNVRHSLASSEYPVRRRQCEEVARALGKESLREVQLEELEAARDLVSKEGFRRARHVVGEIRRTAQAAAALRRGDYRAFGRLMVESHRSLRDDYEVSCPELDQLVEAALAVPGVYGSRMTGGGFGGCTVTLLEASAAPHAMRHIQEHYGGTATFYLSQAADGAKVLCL

Turning to `CSC1=C(C#N)C(=O)NC(c2ccc(Cl)cc2Cl)S1` (stereo not given), on Galactokinase [1], the inhibition entry is “inactive”.

On to `N#CC1=C(SCc2cccc(N3CCOCC3)c2)SC(c2cc(O)ccc2O)NC1=O` (stereo not given), for which the inhibition result at Galactokinase [2] was “inactive”. At Galactokinase [3], this compound gave a pIC50 of 6.05.

In the case of `CC1NC(=O)C(C#N)=C(SCc2ccccc2)S1` (stereo not given), the inhibition result at Galactokinase [1] was “inactive”.

`CC1(C)NC(=O)C(C#N)=C(SCc2ccccc2)S1`: at Galactokinase [1], the inhibition result was “inactive”.

In the case of `COc1ccc(C2NC(=O)C(C#N)=C(SCc3ccccc3)S2)cc1` (stereo not given), at Galactokinase [3], the pIC50 was below 4.30.

As to `CSC1=C(C#N)C(=O)NC(c2ccccc2O)S1` (stereo not given), at Galactokinase [3], the inhibition entry was “Active”.

In the case of `CC(=O)Oc1ccc(C2NC(=O)C(C#N)=C(SCc3ccccc3)S2)cc1OC(C)=O` (stereo not given), the Activity result in data set [4] is “Toxic”.

`N#CC1=C(SCc2ccccc2)SC(c2cc(O)ccc2O)NC1=O` (stereo not given) gave a pIC50 against Galactokinase [3] of 6.15.

As to `N#CC1=C(SCc2ccc(O)cc2)SC2(CCC(C(=O)O)CC2)NC1=O` (stereo not given), the inhibition result on Galactokinase [1] is “inactive”.

Take `N#CC1=C(SCc2ccccc2)SC(c2ccc(C(=O)O)cc2)NC1=O` (stereo not given): at Galactokinase [3], the inhibition result is “Active”.

Turning to `N#CC1=C(SCc2ccccc2)SCNC1=O`, the inhibition result on Galactokinase [1] is “inactive”.

`N#CC1=C(SCc2ccccc2)SC(c2ccc(O)cc2)NC1=O` (stereo not given) gave a pIC50 against Galactokinase [3] of 5.74.

For the compound `N#CC1=C(SCc2cccc(N3CCOCC3)c2)SC(c2ccc(O)c(O)c2)NC1=O` (stereo not given), the inhibition on Galactokinase [2] came out at 16%. For the same compound, the negative logarithm of the IC50 (pIC50) against Galactokinase [3] was 5.92. Further, the Activity entry in data set [5] is “Non-toxic”.

For the compound `N#CC1=C(SCc2cccc(N3CCOCC3)c2)SC(c2ccc(O)cc2)NC1=O` (stereo not given), the inhibition entry on Galactokinase [2] is “inactive”. Also, on Galactokinase [3], the pIC50 was 5.62. Also, in data set [5], the Activity entry was “Non-toxic”.

`CCCCSC1=C(C#N)C(=O)NC(c2ccccc2O)S1` (stereo not given): the inhibition entry at Galactokinase [1] is “inactive”.

In the case of `N#CC1=C(SCc2ccccc2)SC(c2ccc(O)c(O)c2)NC1=O` (stereo not given), in data set [6], the Activity result is given as “Toxic”.

`N#CC1=C(SCc2ccccc2)SC(c2ccccc2O)NC1=O` (stereo not given): the pIC50 against Galactokinase [3] is 4.92.

Regarding `N#CC1=C(SCc2ccccc2)SC(c2ccc(O)cc2O)NC1=O` (stereo not given), the pIC50 on Galactokinase [3] was 5.92.

For the compound `N#CC1=C(SCc2ccccc2)SC(c2ccc3c(c2)OCO3)NC1=O` (stereo not given), on Galactokinase [3], the pIC50 is 4.65.

On to `N#CC1=C(SCc2ccccc2)SC(c2cccc(O)c2)NC1=O` (stereo not given), for which the pIC50 against Galactokinase [3] was 4.30.
